Assay results as given in ChEMBL document CHEMBL1127609, “Cyclic benzamides as mixed dopamine D2/serotonin 5-HT2 receptor antagonists: potential atypical antipsychotic agents” (J Med Chem, 1994).

Tests used:
[1] = target: T1, 5-hydroxytryptamine receptor 1A (Rattus norvegicus, UniProt P19327); assay: In vitro binding affinity was measured on serotonergic 5-hydroxytryptamine 1A receptor by displacement of [3H]- tetralin
T1 sequence (P19327 whole entry): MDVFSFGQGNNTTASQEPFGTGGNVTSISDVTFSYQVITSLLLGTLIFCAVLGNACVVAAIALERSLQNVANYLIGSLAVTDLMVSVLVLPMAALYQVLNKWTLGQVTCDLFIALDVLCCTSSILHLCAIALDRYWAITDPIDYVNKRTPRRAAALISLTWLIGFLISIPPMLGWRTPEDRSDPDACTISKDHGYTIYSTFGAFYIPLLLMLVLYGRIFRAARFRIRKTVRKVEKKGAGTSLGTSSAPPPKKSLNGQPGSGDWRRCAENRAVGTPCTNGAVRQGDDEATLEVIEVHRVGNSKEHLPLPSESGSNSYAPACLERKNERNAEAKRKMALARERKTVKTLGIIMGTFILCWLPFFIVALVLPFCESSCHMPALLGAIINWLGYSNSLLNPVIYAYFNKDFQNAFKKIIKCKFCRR
In short: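 Rat hippocampus membranes from male Sprague-Dawley rats, homogenized in 50 mM Tris pH 7.7, preincubated 10 min at 37 °C. Final incubation buffer was 50 mM Tris, 4 mM CaCl2, 10 μM pargyline, 0.1% ascorbic acid, pH 7.4. [3H]-8-OH-DPAT at 0.3 nM final, 30 min at 25 °C, then filtration. Nonspecific binding was defined with 10 μM serotonin.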

[2] = target: Serotonin 2 (5-HT2) receptor (Rattus norvegicus, UniProt P30994+P08909+P14842); assay: In vitro binding affinity was measured on serotonergic 5-hydroxytryptamine 2 receptor by displacement of [3H]- ketanserin; assay type: protein assay
Mus musculus [3] = assay: In vivo the ability to antagonize the apomorphine induced climbing response in mice; assay type: functional
In short: (§1)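 Male CD-1 mice (20–25 g) were acclimated ≥30 min in wire-mesh cages. Drug in 0.5% methyl cellulose or vehicle was given po 60 min before sc apomorphine HCl 5 mg/kg in 0.0001 N HCl, N = 6/dose group. Climbing and stereotypy were scored every 5 min for 30 min, starting at 5 min. The six scores were averaged and % antagonism taken versus controls. ED50 by Litchfield–Wilcoxon.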

Mus musculus [4] = assay: In vivo the ability to antagonize the apomorphine induced climbing response in mice after peroral administration; assay type: functional; settings: po; in short: as §1
Mus musculus [5] = assay: Tested in vivo for their ability to antagonize the apomorphine induced stereotypy response in mice after peroral administration; assay type: functional; settings: po; in short: as §1
Mus musculus [6] = assay: Tested in vivo for their ability to induction of catalepsy in mice after peroral administration; assay type: functional; settings: po
In short: (§2)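 Catalepsy induction was tested in male CD-1 mice (20–25 g). Drug was given in 0.5% methyl cellulose vehicle at 0.5–2.0 mL/100 g. ED50 by Litchfield–Wilcoxon.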

Mus musculus [7] = assay: Tested in vivo for their ability to antagonize the apomorphine induced stereotypy response in mice; assay type: functional; in short: as §1
Mus musculus [8] = assay: Tested in vivo for their ability to induction of catalepsy in mice; assay type: functional; in short: as §2

Compound | IC50 [1] | IC50 [2] | ED50 (Mus musculus [3]; Mus musculus, read-out: ED50) | ED50 (Mus musculus [4]) | ED50 (Mus musculus [5]) | ED50 (Mus musculus [6]) | ED50 (Mus musculus [7]) | ED50 (Mus musculus [8]) | ED50 (Mus musculus [3])
O=c1c2ccccc2nnn1CCCCN1CCN(c2nsc3ccccc23)CC1 | 1.7 nM | 2.9 nM |  | 19.1 mg/kg | 57.8 mg/kg | 252 mg/kg |  |  | 
O=c1c2ccccc2ncn1CCCCN1CCN(c2nsc3ccccc23)CC1 | 0.59 nM | 2.3 nM |  | 6.2 mg/kg |  |  |  |  | 
O=c1c2ccccc2[nH]n1CCCCN1CCN(c2nsc3ccccc23)CC1 | 350 nM | 150 nM |  | > 25 mg/kg |  |  |  |  | 
Cc1nn(CCCCN2CCN(c3nsc4ccccc34)CC2)c(=O)c2ccccc12 | 3.4 nM | 0.84 nM |  | 30.4 mg/kg |  |  |  |  | 
CCOC(=O)n1c2ccccc2c(=O)n1CCCCN1CCN(c2nsc3ccccc23)CC1 | 33 nM | 7.9 nM | > 25 mg/kg |  |  |  |  |  | 
O=c1[nH]n(CCCCN2CCN(c3nsc4ccccc34)CC2)c(=O)c2ccccc12 | 2.6 nM | 76 nM |  | > 25 mg/kg |  |  |  |  | 
O=c1c2ccccc2cnn1CCCCN1CCN(c2nsc3ccccc23)CC1 | 10 nM | 1.8 nM |  | 9.5 mg/kg | 29.8 mg/kg | 70.4 mg/kg |  |  | 
O=C1C2CCCCC2C=NN1CCCCN1CCN(c2nsc3ccccc23)CC1 (stereo in doubt; 52) | 0.82 nM | 0.76 nM |  |  |  |  |  |  | 16.2 mg/kg
O=C1C2CCCCC2C=NN1CCCCN1CCN(c2nsc3ccccc23)CC1 (stereo in doubt; 53) | 0.021 nM | 0.38 nM | 25 mg/kg |  |  |  |  |  | 
O=C(CCCN1CCC(O)(c2ccc(Cl)cc2)CC1)c1ccc(F)cc1 [HALOPERIDOL] |  |  |  |  |  |  | 0.9 mg/kg | 3 mg/kg | 

Second part, led by results:

IC50 [1] | IC50 [2] | Compound | ED50 (Mus musculus [3]; Mus musculus, read-out: ED50) | ED50 (Mus musculus [4]) | ED50 (Mus musculus [5]) | ED50 (Mus musculus [6]) | ED50 (Mus musculus [7]) | ED50 (Mus musculus [8]) | ED50 (Mus musculus [3])
0.19 nM | 7.6 nM | O=C1c2ccccc2C(=O)N1CCCCN1CCN(c2nsc3ccccc23)CC1 | 6.2 mg/kg |  |  |  |  |  | 
120 nM | 140 nM | O=c1c2ccccc2sn1CCCCN1CCN(c2nsc3ccccc23)CC1 |  | > 25 mg/kg |  |  |  |  | 
4.1 nM | 4.2 nM | O=C1c2ccccc2CCCN1CCCCN1CCN(c2nsc3ccccc23)CC1 | > 25 mg/kg |  |  |  |  |  | 
7 nM | 5.1 nM | O=C1c2ccccc2CN1CCCCN1CCN(c2nsc3ccccc23)CC1 | 6.3 mg/kg |  |  |  | 24.7 mg/kg | > 360 mg/kg | 
1.8 nM | 4.7 nM | O=C1Cc2ccccc2C(=O)N1CCCCN1CCN(c2nsc3ccccc23)CC1 | 12.2 mg/kg |  |  |  | 40.3 mg/kg | 133 mg/kg | 
0.64 nM | 1.9 nM | O=C1c2ccccc2CCN1CCCCN1CCN(c2nsc3ccccc23)CC1 | 16.4 mg/kg |  |  |  |  |  | 
0.4 nM | 1.1 nM | O=C1c2ccccc2S(=O)(=O)N1CCCCN1CCN(c2nsc3ccccc23)CC1 |  | 48.7 mg/kg |  |  |  |  | 
